Test results reported in ChEMBL document CHEMBL5506034, “Development of Inhibitors, Probes, and PROTAC Provides a Complete Toolbox to Study PARK7 in the Living Cell” (J Med Chem, 2024).
Blank lines part the entries; values can stand above or below the compound they belong to. The source made the active and inactive calls. The calls are words filed in the database; no cut-off is given here.

Columns and labels:
A549 [1] = assay: Cytotoxicity in human A549 cells assessed as reduction in cell viability upto 5 uM incubated for 72 hrs by CellTiter-Blue viability assay; format: toxicity, cell-based; settings: a549, 72 h
How it was run: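 A549 cells (5×10^3/well) exposed next day to inhibitor, with DMSO as control. Compound renewed at 36 h, then 36 h more (72 h total). Viability read by CellTiter-Blue, normalized to DMSO and background-corrected.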

A549 [2] = assay: Downregulation of DOP1B protein level in human A549 cells at 5 uM incubated for 8 hrs by TMT-based total proteome profiling; format: functional, cell-based
How it was run: (§1)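 A549 cells treated 2 days after seeding with 5 μM compound, or DMSO, for 8 h. Lysed in 5% SDS buffer; 100 μg protein reduced, alkylated and trypsin-digested. Peptides TMTpro-labelled, pooled, high-pH fractionated and analysed by nano-LC-MS/MS; fold change and p-value taken against DMSO.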

[3] = target: Ubiquitin carboxyl-terminal hydrolase isozyme L1 (Homo sapiens) (UniProt P09936); assay: Inhibition of UCHL1 in HEK293T cells incubated for 24 hrs by SDS-PAGE based fluorescence scanning Western blot analysis; format: cell-based
Chain of Ubiquitin carboxyl-terminal hydrolase isozyme L1 (Homo sapiens) (P09936 whole entry, looked up): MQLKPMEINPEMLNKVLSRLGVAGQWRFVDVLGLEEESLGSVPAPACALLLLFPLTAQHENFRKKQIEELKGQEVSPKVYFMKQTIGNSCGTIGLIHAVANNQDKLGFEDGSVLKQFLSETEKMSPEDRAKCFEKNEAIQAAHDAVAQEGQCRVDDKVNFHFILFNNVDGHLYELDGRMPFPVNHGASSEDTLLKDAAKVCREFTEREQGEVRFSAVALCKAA

A549 [4] = assay: Downregulation of TM7SF3 protein level in human A549 cells at 5 uM incubated for 8 hrs by TMT-based total proteome profiling; format: functional, cell-based; how it was run: as §1
A549 [5] = assay: Effect on PARK7 protein level in human A549 cells at 5 uM incubated for 8 hrs by TMT-based total proteome profiling; format: functional, cell-based; how it was run: as §1
[6] = target: T1, Protein cereblon/Parkinson disease protein 7 (Homo sapiens) (UniProt Q96SW2+Q99497); assay: PROTAC activity at CRBN/PARK7 in human A549 cells assessed as induction of PARK7 degradation at 2 uM incubated for 8 hrs by Western blot analysis; format: cell-based
T1 sequence (Q96SW2 whole entry, looked up, one chain of several): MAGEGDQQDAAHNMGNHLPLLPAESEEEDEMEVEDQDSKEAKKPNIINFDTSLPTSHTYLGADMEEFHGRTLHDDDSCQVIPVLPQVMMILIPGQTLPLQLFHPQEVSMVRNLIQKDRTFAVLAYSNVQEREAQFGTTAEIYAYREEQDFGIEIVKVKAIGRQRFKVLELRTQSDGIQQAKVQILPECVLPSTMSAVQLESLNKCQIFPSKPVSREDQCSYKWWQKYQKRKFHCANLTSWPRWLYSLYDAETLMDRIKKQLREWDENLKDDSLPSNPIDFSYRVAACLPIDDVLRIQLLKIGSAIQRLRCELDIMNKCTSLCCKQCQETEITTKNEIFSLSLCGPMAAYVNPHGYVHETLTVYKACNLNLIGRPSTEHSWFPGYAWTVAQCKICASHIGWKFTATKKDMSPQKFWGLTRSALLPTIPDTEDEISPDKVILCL
How it was run: (§2)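 A549 cells treated the day after seeding with PROTAC (0.1–5 μM) for 8 h. Lysates boiled in LDS with β-mercaptoethanol and run on 4–12% Bis-Tris/MOPS SDS-PAGE. PARK7 immunoblotted and normalized to DMSO; three independent biological replicates, mean ± SD, Student's t test.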

[7] = target: T2, Parkinson disease protein 7 (Homo sapiens) (UniProt Q99497); assay: Inhibition of PARK7 in HEK293T cells at 0.1 to 20 uM incubated for 24 hrs by SDS-PAGE based fluorescence scanning analysis; format: cell-based; settings: dose 0.1-20 µM
T2 sequence (whole entry): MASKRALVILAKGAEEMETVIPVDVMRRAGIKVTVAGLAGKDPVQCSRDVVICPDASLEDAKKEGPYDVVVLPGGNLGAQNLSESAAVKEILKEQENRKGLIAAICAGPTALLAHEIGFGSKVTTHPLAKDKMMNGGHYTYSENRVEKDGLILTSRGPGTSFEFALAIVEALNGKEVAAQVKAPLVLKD
How it was run: (§3)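 Live HEK293T cells (DMEM, 7.5% FBS, 37 °C, 5% CO2) exposed to inhibitor for 24 h, then washed and lysed in Tris/NaCl/0.5% Triton X-100/2 mM TCEP pH 7.5 buffer. Lysate labelled with SulfoCy5 probe JYQ-92 (1 μM, 30 min). Residual PARK7 activity read by SDS-PAGE with Cy5-channel fluorescence scan, then immunoblot for PARK7 with β-actin as loading control.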

[8] = target: T2, Parkinson disease protein 7 (Homo sapiens); assay: Binding affinity to PARK7 in HEK293T cells assessed as target engagement at 1 to 5 uM incubated for 24 hrs by SDS-PAGE based fluorescence scanning Western blot analysis; format: cell-based; settings: dose 1-5 µM; how it was run: as §3
[9] = target: T1, Protein cereblon/Parkinson disease protein 7 (Homo sapiens); assay: PROTAC activity at CRBN/PARK7 in human A549 cells assessed as induction of PARK7 degradation at 0.1 to 5 uM incubated for 8 hrs by Western blot analysis; format: cell-based; settings: dose 0.1-5 µM; how it was run: as §2
A549 [10] = assay: Cellular protein labelling in human A549 cells assessed as unspecific 55-75 kDa band formation at 5 uM by SDS-PAGE based fluorescence scanning immunoblotting analysis; format: functional, cell-based
How it was run: (§4)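 Probes applied to intact HEK293T or A549 cells at 5 μM final for 24 h, then lysed. Read-out by SDS-PAGE fluorescence scan and immunoblot against PARK7, looking at the ~25 kDa labelled band, PARK7 band shift and extra bands.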

[11] = target: T2, Parkinson disease protein 7 (Homo sapiens); assay: Binding affinity to recombinant human PARK7 at 1 uM incubated for 1 hrs by coomassie staining based SDS-PAGE fluorescence scanning analysis relative to control
[12] = target: T2, Parkinson disease protein 7 (Homo sapiens); assay: Binding affinity to recombinant human PARK7 incubated for 1 hrs by coomassie staining based SDS-PAGE fluorescence scanning analysis; settings: dose 0.1-10 µM
[13] = target: T2, Parkinson disease protein 7 (Homo sapiens); assay: Binding affinity to PARK7 in A549 cells assessed as band shift at 5 uM incubated for 24 hrs by SDS-PAGE based fluorescence scanning immunoblotting analysis
[14] = Drug penetration in human A549 cells at 5 uM incubated for 1 hrs by DAPI staining based confocal microscopic analysis; format: ADME, cell-based; settings: a549, 1 h
How it was run: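 A549 cells incubated with probes at 5 μM final over a time course (1–24 h). For microscopy, cells on coverslips were fixed in 3.7% formaldehyde/PBS for 20 min, mounted with DAPI and imaged by confocal (63× oil). In parallel, cells were lysed for SDS-PAGE fluorescence scan and PARK7 immunoblot.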

A549 (Homo sapiens) = assay: Cellular protein labelling in A549 cells assessed as unspecific 55-75 kDa band formation at 5 uM by SDS-PAGE based fluorescence scanning immunoblotting analysis
[15] = target: T2, Parkinson disease protein 7 (Homo sapiens); assay: Binding affinity to PARK7 in human A549 cells assessed as band shift at 5 uM incubated for 24 hrs by SDS-PAGE based fluorescence scanning immunoblotting analysis; format: cell-based; how it was run: as §4
[16] = target: T1, Protein cereblon/Parkinson disease protein 7 (Homo sapiens); assay: PROTAC activity at CRBN/PARK7 in human HeLa cells assessed as induction of PARK7 degradation incubated for 8 hrs by Western blot analysis; format: cell-based; settings: dose 0.1-5 µM
How it was run: (§5)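 HeLa, H1299 or MCF7 cells (DMEM, 7.5% FBS) treated with a PROTAC concentration series for 8 h. Lysates analysed by SDS-PAGE and anti-PARK7 immunoblot.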

[17] = target: T1, Protein cereblon/Parkinson disease protein 7 (Homo sapiens); assay: PROTAC activity at CRBN/PARK7 in human A549 cells assessed as induction of PARK7 degradation at 5 uM incubated for 8 hrs by TMT-based total proteome profiling; format: cell-based; how it was run: as §1
[18] = target: T1, Protein cereblon/Parkinson disease protein 7 (Homo sapiens); assay: (§6) PROTAC activity at CRBN/PARK7 in human A549 cells assessed as induction of PARK7 degradation at 5 uM preincubated with pomalidomide for 4 hrs followed by compound addition and measured after 8 hrs by Western blot analysis; format: cell-based
How it was run: (§7)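 A549 cells pretreated 4 h with 5 μM pomalidomide, 5 μM PARK7 inhibitor or 10 μM MG-132, then given PROTAC (5 μM) for a further 8 h. PARK7 level assessed by lysis, SDS-PAGE and immunoblot.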

[19] = target: T1, Protein cereblon/Parkinson disease protein 7 (Homo sapiens); assay: PROTAC activity at CRBN/PARK7 in human MCF7 cells assessed as induction of PARK7 degradation incubated for 8 hrs by Western blot analysis; format: cell-based; settings: dose 0.1-5 µM; how it was run: as §5
[20] = target: T1, Protein cereblon/Parkinson disease protein 7 (Homo sapiens); assay: PROTAC activity at CRBN/PARK7 in human A549 cells assessed as induction of PARK7 degradation at 5 uM incubated for 4 to 24 hrs by Western blot analysis; format: cell-based; settings: time 4-24 hrs
How it was run: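 A549 cells exposed to PROTAC at 5 μM for varying times across the 4–24 h window. Lysates analysed by SDS-PAGE and anti-PARK7 immunoblot.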

[21] = target: T1, Protein cereblon/Parkinson disease protein 7 (Homo sapiens); assay: PROTAC activity at CRBN/PARK7 in human NCI-H1299 cells assessed as induction of PARK7 degradation incubated for 8 hrs by Western blot analysis; format: cell-based; settings: dose 0.1-5 µM; how it was run: as §5
[22] = target: T1, Protein cereblon/Parkinson disease protein 7 (Homo sapiens); assay: as §6, with “(R)-1-cyano-N-(5-(2-fluoro-5-(1H-1,2,3-triazol-1-yl)benzoyl)-4,5,6,7-tetrahydrothiazolo[5,4-c]pyridin-2-yl)pyrrolidine-3-carboxamide” for “pomalidomide”; format: cell-based; how it was run: as §7
[23] = target: T1, Protein cereblon/Parkinson disease protein 7 (Homo sapiens); assay: PROTAC activity at CRBN/PARK7 in human A549 cells assessed as induction of PARK7 degradation at 5 uM preincubated with MG-132 for 4 hrs followed by compound addition and measured after 8 hrs by Western blot analysis; format: cell-based; how it was run: as §7
[24] = target: T2, Parkinson disease protein 7 (Homo sapiens); assay: Binding affinity to recombinant human PARK7 at 2 uM incubated for 1 hrs by coomassie staining based SDS-PAGE fluorescence scanning analysis relative to control
[25] = target: T2, Parkinson disease protein 7 (Homo sapiens); assay: Binding affinity to PARK7 in HEK293T cells assessed as band shift at 5 uM incubated for 24 hrs by SDS-PAGE based fluorescence scanning immunoblotting analysis; format: cell-based; how it was run: as §3
[26] = target: T2, Parkinson disease protein 7 (Homo sapiens); assay: Binding affinity to recombinant human PARK7 at 5 uM incubated for 1 hrs by coomassie staining based SDS-PAGE fluorescence scanning analysis relative to control

Structure (SMILES): N#CN1CC[C@@H](C(=O)Nc2nc3c(s2)CN(C(=O)c2cc(-n4cc(COCCOCCOCCNc5cccc6c5C(=O)N(C5CCC(=O)NC5=O)C6=O)nn4)ccc2F)CC3)C1 (stereo partly specified)
Activity [6]: Active

Structure (SMILES): N#CN1CC[C@@H](C(=O)Nc2nc3c(s2)CN(C(=O)c2cccc(S(=O)(=O)N4CCN(C(=O)Cn5cc(COCCOCCNc6cccc7c6C(=O)N(C6CCC(=O)NC6=O)C7=O)nn5)CC4)c2)CC3)C1 (stereo partly specified)
Activity [9]: inactive

Structure (SMILES): CC[N+]1=C(/C=C/C=C/C=C2/N(CCCCCC(=O)NCCCc3cn(-c4ccc(F)c(C(=O)N5CCc6nc(NC(=O)[C@@H]7CCN(C#N)C7)sc6C5)c4)nn3)c3ccc(S(=O)(=O)O)cc3C2(C)C)C(C)(C)c2cc(S(=O)(=O)[O-])ccc21
Activity (A549 [10]): Active
Activity [11]: 100%
Activity [12]: Dose-Dependent Effect
Activity [13]: Active
Drug uptake [14]: Active
Activity (A549 (Homo sapiens)): Active
Activity [15]: Active

Structure (SMILES): N#CN1CC[C@@H](C(=O)Nc2nc3c(s2)CN(C(=O)c2cc(-n4cc(COCCOCCNc5cccc6c5C(=O)N(C5CCC(=O)NC5=O)C6=O)nn4)ccc2F)CC3)C1 (stereo partly specified)
Activity [16]: Dose-Dependent Effect
Activity [9]: Active
Activity [17]: Active
Activity [18]: inactive
Activity [19]: Dose-Dependent Effect
Activity [20]: Active
Activity (A549 [2]): Active
Activity [21]: Dose-Dependent Effect
Activity [22]: inactive
Activity (A549 [4]): Active
Activity [23]: inactive

Structure (SMILES): CC[N+]1=C(/C=C/C=C/C=C2/N(CCCCCC(=O)NCCCc3cn(CC(=O)N4CCN(S(=O)(=O)c5cccc(C(=O)N6CCc7nc(NC(=O)[C@@H]8CCN(C#N)C8)sc7C6)c5)CC4)nn3)c3ccc(S(=O)(=O)[O-])cc3C2(C)C)C(C)(C)c2cc(S(=O)(=O)O)ccc21
Activity (A549 [10]): Active
Activity [12]: Dose-Dependent Effect
Activity [13]: Active
Activity [24]: 100%
Drug uptake [14]: Active
Activity (A549 (Homo sapiens)): Active
Activity [15]: Active

Structure (SMILES): CC1=CC(C)=[N+]2C1=C(CCCCc1cn(CC(=O)N3CCN(S(=O)(=O)c4cccc(C(=O)N5CCc6nc(NC(=O)[C@@H]7CCN(C#N)C7)sc6C5)c4)CC3)nn1)c1c(C)cc(C)n1[B-]2(F)F
Activity [25]: inactive
Activity [26]: 100%
Activity [12]: Dose-Dependent Effect
Activity [15]: inactive

Structure (SMILES): N#CN1CC[C@@H](C(=O)Nc2nc3c(s2)CN(C(=O)c2cccc(S(=O)(=O)N4CCN(C(=O)Cn5cc(COCCOCCOCCNc6cccc7c6C(=O)N(C6CCC(=O)NC6=O)C7=O)nn5)CC4)c2)CC3)C1 (stereo partly specified)
Activity [9]: inactive

Continued, in another order:

inhibition [3]: inactive
Structure (SMILES): N#CN1CC[C@@H](C(=O)Nc2nc3c(s2)CN(C(=O)c2cc(-n4ccnn4)ccc2F)CC3)C1
Activity (A549 [1]): Non-Toxic
Activity (A549 [2]): Active
Activity (A549 [4]): Active
Activity (A549 [5]): inactive

inhibition [7]: inactive
Structure (SMILES): N#CN1CC[C@@H](C(=O)Nc2nc3c(s2)CN(C(=O)CN=[N+]=[N-])CC3)C1

Activity [8]: Active
inhibition [3]: inactive
Structure (SMILES): CC(=O)N1CCN(S(=O)(=O)c2cccc(C(=O)N3CCc4nc(NC(=O)[C@@H]5CCN(C#N)C5)sc4C3)c2)CC1

inhibition [3]: inactive
Structure (SMILES): N#CN1CC[C@@H](C(=O)Nc2nc3c(s2)CN(C(=O)c2cccc(S(=O)(=O)N4CCOCC4)c2)CC3)C1
Activity (A549 [1]): Non-Toxic

inhibition [3]: Active
Structure (SMILES): Cc1csc(-c2cccc(C(=O)N3CCc4nc(NC(=O)[C@@H]5CCN(C#N)C5)sc4C3)c2)n1

inhibition [3]: Active
Structure (SMILES): N#CN1CC[C@@H](C(=O)Nc2nc3c(s2)CN(C(=O)c2cnc(-c4cccs4)s2)CC3)C1

inhibition [3]: Active
Structure (SMILES): Cc1cc(C(=O)N2CCc3nc(NC(=O)[C@@H]4CCN(C#N)C4)sc3C2)ccc1Br

inhibition [3]: Active
Structure (SMILES): N#CN1CC[C@@H](C(=O)Nc2nc3c(s2)CN(C(=O)c2cccc(-c4ncon4)c2)CC3)C1
